Source: article PMC6687308 (Journal of natural products, 2017)
“Also recorded” adds a separate entry of the source. Read-outs that look alike come from different tables or passages of the source. Values belong to the compound of their own block, whether it stands above or below them.

What was measured:
[1] = tested on: TRPM2-overexpressing HEK293 cells; assay type: cell-based
human TRPM2 = human TRPM2 (Homo sapiens, UniProt O94759); assay type: cell-based; details: for TRPM2 current amplitudes at fivefold higher concentration: fivefold higher concentrations
Chain of human TRPM2 (O94759 whole entry): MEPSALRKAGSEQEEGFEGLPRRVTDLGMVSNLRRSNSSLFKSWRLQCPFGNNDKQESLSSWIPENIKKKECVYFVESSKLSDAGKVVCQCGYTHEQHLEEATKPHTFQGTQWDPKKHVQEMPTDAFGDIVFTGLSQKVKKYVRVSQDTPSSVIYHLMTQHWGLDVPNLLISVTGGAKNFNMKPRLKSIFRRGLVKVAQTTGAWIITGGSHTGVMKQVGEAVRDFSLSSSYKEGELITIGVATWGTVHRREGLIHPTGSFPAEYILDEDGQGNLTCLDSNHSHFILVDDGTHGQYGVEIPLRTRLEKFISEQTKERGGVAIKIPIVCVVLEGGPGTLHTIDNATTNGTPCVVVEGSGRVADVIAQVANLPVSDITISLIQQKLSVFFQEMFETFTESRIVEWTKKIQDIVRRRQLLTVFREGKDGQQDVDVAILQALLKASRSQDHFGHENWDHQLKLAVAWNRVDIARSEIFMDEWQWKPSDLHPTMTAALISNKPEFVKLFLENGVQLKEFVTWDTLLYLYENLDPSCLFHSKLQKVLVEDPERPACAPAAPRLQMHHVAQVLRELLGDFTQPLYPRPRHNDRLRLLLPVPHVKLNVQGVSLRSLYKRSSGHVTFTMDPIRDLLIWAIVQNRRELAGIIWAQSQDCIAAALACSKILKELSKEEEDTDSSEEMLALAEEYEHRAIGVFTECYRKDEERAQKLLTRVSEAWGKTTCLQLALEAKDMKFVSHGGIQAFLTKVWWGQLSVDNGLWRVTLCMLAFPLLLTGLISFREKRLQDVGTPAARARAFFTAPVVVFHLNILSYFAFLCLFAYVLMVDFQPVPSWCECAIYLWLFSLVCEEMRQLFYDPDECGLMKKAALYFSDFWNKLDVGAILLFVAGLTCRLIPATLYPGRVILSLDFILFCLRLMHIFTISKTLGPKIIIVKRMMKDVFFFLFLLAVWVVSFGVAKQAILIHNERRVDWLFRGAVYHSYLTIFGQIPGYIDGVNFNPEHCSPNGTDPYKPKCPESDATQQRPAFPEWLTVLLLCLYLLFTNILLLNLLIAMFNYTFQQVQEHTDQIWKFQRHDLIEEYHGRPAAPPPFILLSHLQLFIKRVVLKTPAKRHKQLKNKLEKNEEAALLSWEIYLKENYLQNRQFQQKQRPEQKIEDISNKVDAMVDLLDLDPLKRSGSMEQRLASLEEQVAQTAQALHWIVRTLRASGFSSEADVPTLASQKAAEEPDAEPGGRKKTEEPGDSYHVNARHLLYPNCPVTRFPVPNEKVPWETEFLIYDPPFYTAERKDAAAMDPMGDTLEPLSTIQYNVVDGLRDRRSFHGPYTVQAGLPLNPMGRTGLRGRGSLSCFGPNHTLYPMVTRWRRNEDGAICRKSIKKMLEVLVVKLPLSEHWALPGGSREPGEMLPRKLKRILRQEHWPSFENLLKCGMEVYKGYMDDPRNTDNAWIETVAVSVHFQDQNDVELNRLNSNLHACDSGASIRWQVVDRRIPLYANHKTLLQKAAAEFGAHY

TRPM2 = details: with preincubation; cited from earlier work
CRAC (Orai1/STIM1) = CRAC (Orai1/STIM1) (Homo sapiens, UniProt Q96D31); assay type: cell-based; details: 2 μM, 30–60 min exposure
Chain of CRAC (Orai1/STIM1) (Q96D31 whole entry, species assumed): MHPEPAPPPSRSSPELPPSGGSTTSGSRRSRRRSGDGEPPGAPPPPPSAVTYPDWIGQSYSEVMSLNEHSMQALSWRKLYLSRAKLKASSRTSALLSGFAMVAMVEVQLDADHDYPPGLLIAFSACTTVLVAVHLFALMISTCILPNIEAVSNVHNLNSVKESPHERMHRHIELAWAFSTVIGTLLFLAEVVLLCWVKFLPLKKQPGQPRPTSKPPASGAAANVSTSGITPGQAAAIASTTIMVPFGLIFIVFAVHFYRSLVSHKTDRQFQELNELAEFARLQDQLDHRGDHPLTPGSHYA
Chain of CRAC (Orai1/STIM1) (Q13586 23-685 partner, species assumed): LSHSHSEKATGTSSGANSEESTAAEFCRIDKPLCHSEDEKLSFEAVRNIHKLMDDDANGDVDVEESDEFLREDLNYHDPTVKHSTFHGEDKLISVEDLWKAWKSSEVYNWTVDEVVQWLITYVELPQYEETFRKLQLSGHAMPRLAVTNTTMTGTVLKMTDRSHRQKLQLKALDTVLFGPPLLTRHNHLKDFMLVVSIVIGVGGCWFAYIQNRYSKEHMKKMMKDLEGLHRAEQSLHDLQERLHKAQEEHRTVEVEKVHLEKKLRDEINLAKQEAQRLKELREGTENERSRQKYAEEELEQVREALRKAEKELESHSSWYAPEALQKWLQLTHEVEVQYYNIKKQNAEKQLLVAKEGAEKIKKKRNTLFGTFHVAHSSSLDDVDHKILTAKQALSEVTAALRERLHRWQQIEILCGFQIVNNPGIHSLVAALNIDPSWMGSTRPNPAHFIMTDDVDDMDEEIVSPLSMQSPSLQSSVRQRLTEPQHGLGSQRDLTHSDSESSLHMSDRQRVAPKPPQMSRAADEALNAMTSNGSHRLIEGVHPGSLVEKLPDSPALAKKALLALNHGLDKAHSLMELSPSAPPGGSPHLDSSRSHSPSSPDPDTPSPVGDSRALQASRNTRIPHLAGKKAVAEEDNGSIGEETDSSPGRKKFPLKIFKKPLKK
Summary of the method: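 HEK293 cells stably expressing STIM1 were transiently transfected with CRACM1-pIRES2-EGFP and patched 24–48 h later, with EGFP identifying cotransfected cells. External solution contained 10 mM CaCl2 and 10 mM TEA-Cl (pH 7.2, 300 mOsm). Ramps ran −150 to +150 mV over 50 ms. Bath solution was control or supplemented with test compound. Current–voltage relationships were taken at 100 s.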

endogenous TRPM2 = endogenous TRPM2 (Rattus norvegicus, UniProt E9PTA2); assay type: cell-based
Chain of endogenous TRPM2 (E9PTA2 whole entry): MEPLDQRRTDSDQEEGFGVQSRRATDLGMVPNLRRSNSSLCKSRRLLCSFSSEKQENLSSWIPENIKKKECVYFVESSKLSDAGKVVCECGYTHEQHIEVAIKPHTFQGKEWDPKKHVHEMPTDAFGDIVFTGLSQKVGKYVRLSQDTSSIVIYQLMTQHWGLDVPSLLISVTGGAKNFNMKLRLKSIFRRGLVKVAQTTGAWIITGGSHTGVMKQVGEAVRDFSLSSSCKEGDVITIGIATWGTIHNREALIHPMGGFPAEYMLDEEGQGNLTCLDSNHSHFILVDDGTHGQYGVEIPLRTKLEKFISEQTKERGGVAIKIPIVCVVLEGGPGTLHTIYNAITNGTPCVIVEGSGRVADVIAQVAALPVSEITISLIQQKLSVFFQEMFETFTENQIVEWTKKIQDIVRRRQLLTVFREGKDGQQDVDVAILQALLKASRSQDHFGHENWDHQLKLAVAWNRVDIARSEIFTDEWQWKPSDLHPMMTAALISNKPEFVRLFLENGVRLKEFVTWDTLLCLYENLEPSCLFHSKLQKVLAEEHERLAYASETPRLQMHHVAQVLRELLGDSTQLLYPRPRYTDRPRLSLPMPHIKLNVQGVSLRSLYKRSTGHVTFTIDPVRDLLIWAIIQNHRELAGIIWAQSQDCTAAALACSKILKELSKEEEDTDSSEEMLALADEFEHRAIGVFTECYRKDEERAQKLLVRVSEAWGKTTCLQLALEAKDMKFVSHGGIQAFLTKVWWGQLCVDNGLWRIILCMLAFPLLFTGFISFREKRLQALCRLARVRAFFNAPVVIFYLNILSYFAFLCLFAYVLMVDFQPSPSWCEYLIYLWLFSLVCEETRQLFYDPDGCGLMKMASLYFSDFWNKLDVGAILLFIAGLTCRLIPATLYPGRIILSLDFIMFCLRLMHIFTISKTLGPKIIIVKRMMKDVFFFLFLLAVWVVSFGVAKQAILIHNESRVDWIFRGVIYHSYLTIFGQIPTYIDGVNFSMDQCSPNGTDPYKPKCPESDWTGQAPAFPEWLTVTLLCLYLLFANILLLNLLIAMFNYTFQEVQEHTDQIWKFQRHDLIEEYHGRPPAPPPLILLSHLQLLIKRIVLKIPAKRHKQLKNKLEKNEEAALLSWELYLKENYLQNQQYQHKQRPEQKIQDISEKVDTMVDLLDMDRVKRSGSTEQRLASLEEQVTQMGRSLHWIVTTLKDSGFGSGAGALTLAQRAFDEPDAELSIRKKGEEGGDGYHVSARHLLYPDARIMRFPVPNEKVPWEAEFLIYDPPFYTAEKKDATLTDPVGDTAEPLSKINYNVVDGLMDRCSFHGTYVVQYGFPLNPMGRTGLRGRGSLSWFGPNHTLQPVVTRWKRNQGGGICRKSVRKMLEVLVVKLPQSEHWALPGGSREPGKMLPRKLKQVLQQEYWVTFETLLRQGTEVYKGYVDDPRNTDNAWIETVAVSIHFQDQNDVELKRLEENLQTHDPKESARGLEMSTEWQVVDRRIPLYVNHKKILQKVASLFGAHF
Summary of the method: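 INS-1 cells (RPMI, 10% FBS) were held in standard external Ringer's (pH 7.2) containing the test compound. Whole-cell currents were recorded during the first 60 min, at 21–25 °C. Pipette: 140 mM Cs-glutamate, unbuffered Ca2+, ADPR 100 or 500 μM. Ramps ran −100 to +100 mV (50 ms, 0.5 Hz). Amplitudes at −80 mV and 50 s were expressed as percent inhibition of control and fitted for IC50 and Hill coefficient.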

endogenous TRPM4 = endogenous TRPM4 (Homo sapiens, UniProt Q8TD43); assay: Whole-cell patch clamp of endogenous TRPM4-like currents in Jurkat T lymphocytes; assay type: cell-based; details: 500 nM
Summary of the method: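 Jurkat T cells were incubated with 500 nM test compound or none in standard external solution before whole-cell recording. Recordings were made within the first 60 min of incubation. Pipette: Cs-glutamate-based solution with intracellular Ca2+ clamped to 2 μM. Ramps ran −100 to +100 mV (50 ms, 0.5 Hz) from 0 mV, at 21–25 °C. Currents were extracted at −80 mV.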

INS-1 cells = assay: Appearance of INS-1 cells during exposure in patch-clamp sessions; assay type: cell-based, rat
Summary of the method: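 Rat insulinoma INS-1 cells were grown at 37 °C, 5% CO2 in RPMI with 10% FBS. During whole-cell patch-clamp sessions at 21–25 °C, cells were held in standard external Ringer's solution with continual exposure to the test compound.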

TRPV1 = TRPV1 (Rattus norvegicus, UniProt O35433); assay type: cell-based; details: 500 nM, 10 μM capsaicin
Chain of TRPV1 (O35433 whole entry): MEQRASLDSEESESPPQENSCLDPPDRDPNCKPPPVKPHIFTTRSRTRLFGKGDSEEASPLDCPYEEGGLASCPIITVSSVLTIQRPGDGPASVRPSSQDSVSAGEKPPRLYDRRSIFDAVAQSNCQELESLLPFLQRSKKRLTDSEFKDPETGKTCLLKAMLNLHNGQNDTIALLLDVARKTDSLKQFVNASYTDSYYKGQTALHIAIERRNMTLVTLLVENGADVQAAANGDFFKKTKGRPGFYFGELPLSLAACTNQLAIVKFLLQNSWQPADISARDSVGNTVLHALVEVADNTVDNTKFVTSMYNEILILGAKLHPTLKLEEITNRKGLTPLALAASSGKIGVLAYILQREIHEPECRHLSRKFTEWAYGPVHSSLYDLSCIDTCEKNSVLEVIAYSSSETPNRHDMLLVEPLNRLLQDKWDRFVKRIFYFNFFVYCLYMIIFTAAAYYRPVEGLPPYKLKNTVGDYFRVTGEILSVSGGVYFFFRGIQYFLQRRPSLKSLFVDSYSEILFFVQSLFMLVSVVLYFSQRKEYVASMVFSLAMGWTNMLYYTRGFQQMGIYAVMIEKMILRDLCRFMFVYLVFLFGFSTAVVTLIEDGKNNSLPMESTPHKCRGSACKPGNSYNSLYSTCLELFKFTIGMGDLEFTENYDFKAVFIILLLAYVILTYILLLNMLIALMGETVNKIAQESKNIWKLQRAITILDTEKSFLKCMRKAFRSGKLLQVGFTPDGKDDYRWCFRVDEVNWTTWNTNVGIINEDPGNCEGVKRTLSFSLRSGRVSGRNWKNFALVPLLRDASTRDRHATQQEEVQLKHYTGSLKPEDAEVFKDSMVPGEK
Summary of the method: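 INS-1 cells were incubated with 500 nM test compound or none in standard external Ringer's solution before whole-cell patch clamp at 21–25 °C. Pipette: 140 mM Cs-glutamate, 8 NaCl, 1 MgCl2, 10 HEPES (pH 7.2), with Ca2+ left unbuffered. Ramps ran −100 to +100 mV over 50 ms at 0.5 Hz from a 0 mV holding potential. Amplitudes were taken at −80 mV.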

mouse TRPM7 = mouse TRPM7 (Mus musculus, UniProt Q923J1); assay: Whole-cell patch clamp of TRPM7 currents in tetracycline-inducible HEK293 cells; assay type: cell-based; details: +80 mV, 200 s
Summary of the method: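 Tetracycline-inducible HEK293 cells carrying FLAG-murine TRPM7 were induced with 1 μg/mL tetracycline 5–22 h beforehand. Cells were then incubated 15 min in culture medium with 100 nM, 500 nM or 2 μM test compound. Pipette: 140 mM K-glutamate with 10 mM BAPTA. Ramps ran −100 to +100 mV at 0.5 Hz, 21–25 °C. Amplitudes, not capacitance-corrected, were taken at +80 mV and 200 s, normalized, and fitted for IC50 and Hill coefficient.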

Structure (SMILES): O=c1[nH]c2ccccc2n1C1CCN(Cc2ccc(-c3nc4cc5[nH]cnc5cc4nc3-c3ccccc3)cc2)CC1 [Akt inhibitor VIII, 1,3-dihydro-1-(1-((4-(6-phenyl-1H-imidazo[4,5-g]quinoxalin-7-yl)phenyl)methyl)-4-piperidinyl)-2H-benzimidazol-2-one]
Effect on cell viability at fivefold higher concentration [1]: affected cell viability
Effect on TRPM2-mediated currents (human TRPM2; 200 nM, 60 min preincubation, 500 μM ADPR): failed to affect
TRPM2 current amplitudes at fivefold higher concentration (human TRPM2; data not shown): comparable to control cells

Structure (SMILES): O=C1NCCc2c(OCCCCN3CCCCC3)cccc21 [DPQ, 3,4-dihydro-5-[4-(1-piperidinyl)butoxyl]-1(2H)-isoquinolinone]
Effect on TRPM2-mediated currents (ADPR in pipet) (human TRPM2; PARP-1 inhibitors, 100 μM ADPR, first 60 min): did not affect

Structure (SMILES): COc1cc(/C=C/C(=O)CC(=O)/C=C/c2ccc(O)c(OC)c2)ccc1O [curcumin]
Concentration range blocking TRPM2 currents (TRPM2): low nanomolar range

Structure (SMILES): O=C(O)CC[C@@H](Cc1ccc(OCc2ccccc2)cc1)NC(=O)CCCCCCc1ccccc1 [sPLA2 inhibitor, 5-(4-benzyloxyphenyl)-4S-(7-phenylheptanoylamino)pentanoic acid]
Cell death during a 1 h recording session ([1]; 5–10-fold higher concentrations, data not shown): significant cell death
Effect on TRPM2-mediated currents (human TRPM2; 5 μM, 100 μM ADPR): lack of effect

Effect on ADPR-induced currents (endogenous TRPM2; 0.5–2.0 μM): largely abolished
Hill coefficient of INS-1 TRPM2 dose-response fit (endogenous TRPM2; −80 mV, 50 s): 4
Time cells appeared healthy with continual exposure (INS-1 cells; 500 nM and lower concentrations): at least 1 h
Condition of INS-1 cells (INS-1 cells; 2 μM): rapidly deteriorated
Incubation time to reach full potency (full onset) of TRPM2 inhibition (human TRPM2; 2 μM scalaradial): ~ 20 min
Effect of acute application on TRPM2 currents (human TRPM2; 2 μM, acute application): did not significantly affect
Hill coefficient of TRPM2 concentration-response fit (human TRPM2; 30–60 min incubation, −80 mV, 100 s): 1.3
Time dependency of TRPM2 inhibition when added internally (human TRPM2; added to the cell internally, data not shown): not affected
Time to recovery of TRPM2 currents after drug removal (human TRPM2; after 60 min incubation in 2 μM): ≤ 5 min
Hill coefficient of TRPM7 concentration-response fit (mouse TRPM7): 2
Structure (SMILES): CC(=O)O[C@H]1C[C@@H]2[C@@]3(C)CCCC(C)(C)[C@@H]3CC[C@@]2(C)[C@@H]2CC=C(C=O)[C@H](C=O)[C@@]12C [scalaradial]
Effect on CRAC currents (CRAC (Orai1/STIM1)): no significant inhibition; also recorded: did not significantly affect; also recorded: failed to inhibit
Effect on TRPM4 current (endogenous TRPM4): without affecting the current; also recorded: failed to inhibit
Effect on TRPV1 current (TRPV1): does not inhibit; also recorded: failed to inhibit

Structure (SMILES): COC[C@H]1OC(=O)c2coc3c2[C@@]1(C)C1=C(C3=O)[C@@H]2CCC(=O)[C@@]2(C)C[C@H]1OC(C)=O [wortmannin]
Effect on cell viability at fivefold higher concentration ([1]; fivefold higher concentrations, cell rounding, granule formation, blebbing, data not shown): affected cell viability
Effect on TRPM2-mediated currents (human TRPM2; 20 nM, 60 min preincubation, 500 μM ADPR): failed to affect
TRPM2 current amplitudes at fivefold higher concentration (human TRPM2; data not shown): comparable to control cells
